From ChEMBL document CHEMBL4622949, “A chalcone derivative binds a putative allosteric site of YopH: Inhibition of a virulence factor of Yersinia” (Bioorg Med Chem Lett, 2020)
Activity calls are given as the source filed them. The calls are words filed in the database; no cut-off is given here.

Legend:
[1] = target: T1, Tyrosine-protein phosphatase non-receptor type 22 (Homo sapiens, UniProt Q9Y2R2); experiment: Inhibition of LYP (unknown origin) at 25 uM using pNPP as substrate relative to control
T1 sequence (Q9Y2R2 whole entry): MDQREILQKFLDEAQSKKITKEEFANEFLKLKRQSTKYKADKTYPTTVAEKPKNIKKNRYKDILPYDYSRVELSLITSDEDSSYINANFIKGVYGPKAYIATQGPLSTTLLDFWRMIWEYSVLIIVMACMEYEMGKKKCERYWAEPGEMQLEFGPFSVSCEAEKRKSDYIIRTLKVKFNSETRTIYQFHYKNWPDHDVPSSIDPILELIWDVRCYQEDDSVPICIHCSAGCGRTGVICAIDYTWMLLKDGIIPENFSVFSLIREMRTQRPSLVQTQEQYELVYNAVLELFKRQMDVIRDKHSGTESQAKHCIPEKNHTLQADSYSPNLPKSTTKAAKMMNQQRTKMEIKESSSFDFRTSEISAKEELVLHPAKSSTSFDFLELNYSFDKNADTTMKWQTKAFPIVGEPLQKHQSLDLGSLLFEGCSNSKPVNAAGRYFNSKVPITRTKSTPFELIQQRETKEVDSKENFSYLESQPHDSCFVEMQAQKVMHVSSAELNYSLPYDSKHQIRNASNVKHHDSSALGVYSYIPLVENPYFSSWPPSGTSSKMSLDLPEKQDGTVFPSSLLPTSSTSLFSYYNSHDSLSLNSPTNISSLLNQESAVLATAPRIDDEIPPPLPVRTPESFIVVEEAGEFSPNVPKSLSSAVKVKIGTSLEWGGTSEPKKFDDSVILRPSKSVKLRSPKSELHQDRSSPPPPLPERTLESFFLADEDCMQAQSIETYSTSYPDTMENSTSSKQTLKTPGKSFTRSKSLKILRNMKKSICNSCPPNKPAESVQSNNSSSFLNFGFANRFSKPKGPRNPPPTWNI

[2] = target: T1, Tyrosine-protein phosphatase non-receptor type 22; experiment: Inhibition of LYP (unknown origin) using pNPP as substrate
[3] = target: T2, Tyrosine-protein phosphatase non-receptor type 12 (Homo sapiens, UniProt Q05209); experiment: Inhibition of PTP-PEST (unknown origin)
T2 sequence (Q05209 whole entry): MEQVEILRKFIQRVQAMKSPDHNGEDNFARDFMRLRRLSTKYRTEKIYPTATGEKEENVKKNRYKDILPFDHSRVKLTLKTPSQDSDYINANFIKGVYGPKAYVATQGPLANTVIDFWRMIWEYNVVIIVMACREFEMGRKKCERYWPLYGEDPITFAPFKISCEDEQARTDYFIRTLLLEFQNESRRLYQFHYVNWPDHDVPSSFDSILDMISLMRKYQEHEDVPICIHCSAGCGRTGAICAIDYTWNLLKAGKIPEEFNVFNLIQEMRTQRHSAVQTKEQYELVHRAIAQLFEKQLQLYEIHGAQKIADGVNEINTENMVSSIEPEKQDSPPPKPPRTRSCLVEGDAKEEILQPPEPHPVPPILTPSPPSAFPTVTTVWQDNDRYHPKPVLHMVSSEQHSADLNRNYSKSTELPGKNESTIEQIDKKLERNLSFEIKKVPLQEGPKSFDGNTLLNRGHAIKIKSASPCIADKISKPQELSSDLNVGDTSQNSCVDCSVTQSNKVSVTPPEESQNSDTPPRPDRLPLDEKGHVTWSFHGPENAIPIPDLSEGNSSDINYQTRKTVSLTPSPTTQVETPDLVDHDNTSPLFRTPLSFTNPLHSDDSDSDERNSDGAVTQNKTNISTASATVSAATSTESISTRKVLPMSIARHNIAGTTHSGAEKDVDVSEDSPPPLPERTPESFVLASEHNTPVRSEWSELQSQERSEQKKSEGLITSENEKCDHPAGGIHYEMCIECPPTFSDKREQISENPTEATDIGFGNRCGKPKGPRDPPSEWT
Procedure, shortened: (§1)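 Inhibition of the PTP panel, run in three independent experiments. Values are the average of the individual means ± SD.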

[4] = target: T3, Tyrosine-protein phosphatase non-receptor type 1 (Homo sapiens, UniProt P18031); experiment: Inhibition of human PTP1B; procedure, shortened: as §1
T3 sequence (P18031 whole entry): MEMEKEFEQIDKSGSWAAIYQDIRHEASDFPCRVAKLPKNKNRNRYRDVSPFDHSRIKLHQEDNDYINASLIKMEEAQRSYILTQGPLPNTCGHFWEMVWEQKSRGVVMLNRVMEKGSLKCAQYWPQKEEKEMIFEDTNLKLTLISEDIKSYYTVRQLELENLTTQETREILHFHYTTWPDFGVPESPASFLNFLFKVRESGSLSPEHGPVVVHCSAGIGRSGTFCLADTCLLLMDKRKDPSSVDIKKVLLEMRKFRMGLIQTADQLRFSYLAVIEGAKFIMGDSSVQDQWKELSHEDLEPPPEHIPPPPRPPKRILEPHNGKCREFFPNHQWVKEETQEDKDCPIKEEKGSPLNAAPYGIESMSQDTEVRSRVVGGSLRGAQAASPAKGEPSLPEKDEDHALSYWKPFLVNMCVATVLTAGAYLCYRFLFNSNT

[5] = target: T4, Low molecular weight protein-tyrosine phosphatase A (Mycobacterium tuberculosis, UniProt P9WIA1); experiment: Inhibition of Mycobacterium tuberculosis PtpA; procedure, shortened: as §1
T4 sequence (P9WIA1 whole entry): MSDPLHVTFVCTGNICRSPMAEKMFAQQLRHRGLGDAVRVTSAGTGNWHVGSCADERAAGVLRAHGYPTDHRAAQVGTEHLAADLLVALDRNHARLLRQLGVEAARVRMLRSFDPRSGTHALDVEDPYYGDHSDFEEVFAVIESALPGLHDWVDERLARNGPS

[6] = target: T5, Phosphotyrosine protein phosphatase (Mycobacterium tuberculosis, UniProt A0A045ISB3); experiment: Inhibition of Mycobacterium tuberculosis PtpB; procedure, shortened: as §1
T5 sequence (A0A045ISB3 whole entry): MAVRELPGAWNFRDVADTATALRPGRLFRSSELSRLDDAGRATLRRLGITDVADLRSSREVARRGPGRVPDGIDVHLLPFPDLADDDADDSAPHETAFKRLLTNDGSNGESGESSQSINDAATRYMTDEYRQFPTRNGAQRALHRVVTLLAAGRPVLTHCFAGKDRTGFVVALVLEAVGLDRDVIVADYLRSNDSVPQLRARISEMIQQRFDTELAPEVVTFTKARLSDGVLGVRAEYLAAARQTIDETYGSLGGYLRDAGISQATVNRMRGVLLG

[7] = target: T1, Tyrosine-protein phosphatase non-receptor type 22; experiment: Competitive inhibition of LYP (unknown origin) assessed as inhibition constant using varying level of pNPP as substrate by Lineweaver-Burk plot analysis
[8] = target: T2, Tyrosine-protein phosphatase non-receptor type 12; experiment: Competitive inhibition of PTP-PEST (unknown origin) assessed as inhibition constant using varying level of pNPP as substrate by Lineweaver-Burk plot analysis
[9] = target: T3, Tyrosine-protein phosphatase non-receptor type 1; experiment: Non-competitive inhibition of human PTP1B assessed as inhibition constant using varying level of pNPP as substrate by Lineweaver-Burk plot analysis
[10] = target: T4, Low molecular weight protein-tyrosine phosphatase A; experiment: Non-competitive inhibition of Mycobacterium tuberculosis PtpA assessed as inhibition constant using varying level of pNPP as substrate by Lineweaver-Burk plot analysis
[11] = target: T5, Phosphotyrosine protein phosphatase; experiment: Competitive inhibition of Mycobacterium tuberculosis PtpB assessed as inhibition constant using varying level of pNPP as substrate by Lineweaver-Burk plot analysis
[12] = target: T6, Tyrosine-protein phosphatase YopH (Yersinia enterocolitica, UniProt P15273); experiment: Inhibition of Yersinia enterocolitica YopH; procedure, shortened: as §1
[13] = target: T6, Tyrosine-protein phosphatase YopH; experiment: Non-competitive inhibition of Yersinia enterocolitica YopH assessed as inhibition constant using varying level of pNPP as substrate by Lineweaver-Burk plot analysis
[14] = Selectivity index, ratio of IC50 for PTP-PEST (unknown origin) to IC50 for LYP (unknown origin) using pNPP as substrate; conditions: human
[15] = Selectivity index, ratio of IC50 for human PTP1B to IC50 for LYP (unknown origin) using pNPP as substrate
[16] = Selectivity index, ratio of IC50 for Mycobacterium tuberculosis PtpA to IC50 for LYP (unknown origin) using pNPP as substrate
[17] = Selectivity index, ratio of IC50 for Mycobacterium tuberculosis PtpB to IC50 for LYP (unknown origin) using pNPP as substrate
[18] = Selectivity index, ratio of IC50 for Yersinia enterocolitica YopH to IC50 for LYP (unknown origin) using pNPP as substrate
[19] = target: T1, Tyrosine-protein phosphatase non-receptor type 22; experiment: Reversible inhibition of LYP (unknown origin) assessed as enzyme recovery activity by dilution assay relative to control; design: scale not given: the % may be the effect or the level left
Procedure, shortened: (§2)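 Reversibility tested by preincubation and dilution: enzyme preincubated with inhibitor, then diluted, and recovered phosphatase activity expressed as a percentage of control.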

[20] = target: T2, Tyrosine-protein phosphatase non-receptor type 12; experiment: Reversible inhibition of PTP-PEST (unknown origin) assessed as enzyme recovery activity by dilution assay relative to control; design: scale not given: the % may be the effect or the level left; procedure, shortened: as §2
[21] = target: T7, Low molecular weight protein-tyrosine phosphatase A (Mycobacterium tuberculosis) (UniProt P9WIA1); experiment: Reversible inhibition of Mycobacterium tuberculosis PtpA assessed as enzyme recovery activity by dilution assay relative to control; design: scale not given: the % may be the effect or the level left; procedure, shortened: as §2
T7 sequence (whole entry): T4 sequence (P9WIA1 whole entry)

[22] = target: T8, Phosphotyrosine protein phosphatase (Mycobacterium tuberculosis) (UniProt A0A045ISB3); experiment: Reversible inhibition of Mycobacterium tuberculosis PtpB assessed as enzyme recovery activity by dilution assay relative to control; design: scale not given: the % may be the effect or the level left; procedure, shortened: as §2
T8 sequence (whole entry): T5 sequence (A0A045ISB3 whole entry)

[23] = target: T3, Tyrosine-protein phosphatase non-receptor type 1; experiment: Reversible inhibition of human PTP1B assessed as enzyme recovery activity by dilution assay relative to control; design: scale not given: the % may be the effect or the level left; procedure, shortened: as §2
[24] = target: Tyrosine-protein phosphatase YopH (Yersinia enterocolitica) (UniProt P15273); experiment: Irreversible inhibition of Yersinia enterocolitica YopH assessed as enzyme recovery activity by dilution assay relative to control; design: scale not given: the % may be the effect or the level left; procedure, shortened: as §2
[25] = target: Tyrosine-protein phosphatase YopH (Yersinia enterocolitica) (UniProt P15273); experiment: Potency index, ratio of chicoric-acid IC50 to test compound IC50 for inhibition of Yersinia enterocolitica YopH
[26] = target: Tyrosine-protein phosphatase YopH (Yersinia enterocolitica) (UniProt P15273); experiment: Binding affinity of Yersinia enterocolitica YopH assessed as structural changes in protein by measuring emission spectra by fluorescence assay
Procedure, shortened: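 Intrinsic fluorescence emission spectrum of YopH (λmax 328 nm) recorded in the presence of ligand; quenching and any shift in λmax monitored as the read-out for structural change.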

[27] = target: Tyrosine-protein phosphatase YopH (Yersinia enterocolitica) (UniProt P15273); experiment: Binding affinity of Yersinia enterocolitica YopH assessed as protein stabilization by measuring change in melting temperature by thermal denaturation assay
Procedure, shortened: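 YopH thermal denaturation profile recorded with and without ligand at 50 µM; melting temperature (Tm) compared between the two.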

[28] = test system: Yersinia enterocolitica; experiment: Antibacterial activity against Yersinia enterocolitica assessed as inhibition of bacterial growth at 8 to 250 uM after 48 hrs relative to control; format: functional
[29] = target: T6, Tyrosine-protein phosphatase YopH; experiment: Inhibition of recombinant Yersinia enterocolitica YopH assessed as reduction in conversion of pNPP to nitrophenol and inorganic phosphate using pNPP as substrate by microplate reader assay
Procedure, shortened: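 Recombinant YopH phosphatase activity was measured in vitro. Values are the average of individual means ± SD from three independent experiments.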

[30] = target: T6, Tyrosine-protein phosphatase YopH; experiment: Non-competitive mixed inhibition of Yersinia enterocolitica YopH assessed as inhibition constant
Procedure, shortened: (§3)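 Kinetic parameters were derived from Michaelis–Menten plots of YopH activity with and without inhibitor. Ki and α were obtained from a non-competitive mixed-inhibition analysis. Results are means ± SD of three independent experiments.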

[31] = target: T6, Tyrosine-protein phosphatase YopH; experiment: Non-competitive mixed inhibition of Yersinia enterocolitica YopH assessed as inhibition constant for enzyme-substrate complex; procedure, shortened: as §3

Tyrosine-protein phosphatase YopH (Yersinia enterocolitica), sequence (P15273 whole entry): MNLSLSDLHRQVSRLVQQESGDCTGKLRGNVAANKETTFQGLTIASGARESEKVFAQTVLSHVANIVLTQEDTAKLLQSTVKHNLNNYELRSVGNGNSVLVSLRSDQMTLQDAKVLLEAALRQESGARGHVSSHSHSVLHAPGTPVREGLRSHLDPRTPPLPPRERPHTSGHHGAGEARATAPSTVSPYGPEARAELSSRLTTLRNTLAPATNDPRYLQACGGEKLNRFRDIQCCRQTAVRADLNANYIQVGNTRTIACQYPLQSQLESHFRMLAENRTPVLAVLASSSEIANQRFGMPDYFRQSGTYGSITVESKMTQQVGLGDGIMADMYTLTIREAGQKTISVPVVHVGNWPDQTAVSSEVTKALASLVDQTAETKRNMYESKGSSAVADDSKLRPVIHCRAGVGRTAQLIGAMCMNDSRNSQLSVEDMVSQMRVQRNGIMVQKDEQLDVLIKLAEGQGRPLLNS
T6 sequence (P15273 whole entry): as above

O=C1COc2ccc(C(=O)/C=C/c3ccc(C(=O)O)cc3)cc2N1
inhibition at 25 µM [1]: 33.2%

COc1ccc(OC)c(C(=O)/C=C/c2ccc(C(=O)O)cc2)c1
inhibition at 25 µM [1]: 15.8%

COc1ccc(C(=O)/C=C/c2ccc(C(=O)O)cc2)cc1
inhibition at 25 µM [1]: 8.4%

O=C(O)c1ccc(/C=C/C(=O)c2cccc([N+](=O)[O-])c2)cc1
inhibition at 25 µM [1]: 57.9%
IC50 [2]: 11.5 µM
IC50 [3]: 10.9 µM
IC50 [4]: 3.2 µM
IC50 [5]: 3 µM
IC50 [6]: 2.3 µM
Ki [7]: 1.9 µM
Ki [8]: 1 µM
Ki [9]: 1.4 µM
Ki [10]: 0.8 µM
Ki [11]: 0.4 µM
IC50 [12]: 2.6 µM
Ki [13]: 1 µM
Ratio IC50 [14]: 0.94
Ratio IC50 [15]: 0.28
Ratio IC50 [16]: 0.26
Ratio IC50 [17]: 0.19
Ratio IC50 [18]: 0.22
Activity [19]: 76%
Activity [20]: 71%
Activity [21]: 76%
Activity [22]: 81%
Activity [23]: 45%
Activity [24]: 10%
Ratio IC50 [25]: 145
Activity [26]: inactive
ΔTm [27]: 1.5 °C
inhibition (INH) [28]: 20%

COc1cc(OC)cc(C(=O)/C=C/c2ccc(C(=O)O)cc2)c1
inhibition at 25 µM [1]: 4.6%

COc1ccccc1C(=O)/C=C/c1ccc(C(=O)O)cc1
inhibition at 25 µM [1]: 13%

O=C(O)c1ccc(/C=C/C(=O)c2ccccc2)cc1
inhibition at 25 µM [1]: 4.2%

O=C(/C=C/c1ccc(O)c(O)c1)O[C@@H](C(=O)O)[C@@H](OC(=O)/C=C/c1ccc(O)c(O)c1)C(=O)O [CICHORIC ACID]
Activity [24]: 0.6%
IC50 [29]: 379 µM
Ki [30]: 68.3 µM
Ki [31]: 12.5 µM

O=C(O)c1ccc(/C=C/C(=O)c2ccc(Br)cc2)cc1
inhibition at 25 µM [1]: 15.7%

O=C(O)c1ccc(/C=C/C(=O)c2cccc(O)c2)cc1
inhibition at 25 µM [1]: 7.9%
